# Screening data from PubChem.
# Compounds with a hit are over-represented: about 2.1% of the library has one in this group of screens.
# MEKK2 mut-MEK5: signal of MEK5 binding to mutant human MEKK2 PB1 domain. percent response, % at 10 µM. bead flow cytometry, Alexa488-MEK5 binding to MEKK2 mutant. 290,000 tested, 0.35% active; in the data active = percent response above about 24%, passing the limit was not always enough
# MEKK3 PB1 HTS: raises or lowers MEK5 binding to the human MEKK3 PB1 domain; Q99759; bead-based flow cytometry, Alexa488-MEK5 binding to MEKK3; actives lie on both sides; 0 = blocked by unlabeled MEK5, 100 = vehicle; binding response (% of control), % at 10 µM; 290,000 tested, 1.4% active; AID 1529;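 active = binding response more than 3 SD above or below the average of its plate-row segment, actives on both sides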;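 also: Alexa488 bead fluorescence after subtracting the streptavidin-only scavenger bead signal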
# GSK3 alpha inh: blocks human GSK-3 alpha kinase; inhibition, % at 10 µM; 320,000 tested, 0.1% active; ADP-Glo luminescence, 60 min; P49840; AID 2650;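 active = more than half of replicates show inhibition above 20%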;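 also: GST-tagged GSK-3 alpha with peptide substrate and 25 µM ATP; 0% = DMSO neutral wells and 100% = GW8510 positive control wells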
# STK33 kinase inh: blocks human STK33 kinase activity; purified STK33, MBP phosphorylation, ADP-Glo luminescence; Q9BYT3; 320,000 tested, 0.073% active; inhibition, % at 10 µM;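 active = inhibition at or above 25%, using the most active replicate where run in duplicate; inactive = inhibition below 25%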
# Target sequence (Q9BYT3 whole entry, looked up): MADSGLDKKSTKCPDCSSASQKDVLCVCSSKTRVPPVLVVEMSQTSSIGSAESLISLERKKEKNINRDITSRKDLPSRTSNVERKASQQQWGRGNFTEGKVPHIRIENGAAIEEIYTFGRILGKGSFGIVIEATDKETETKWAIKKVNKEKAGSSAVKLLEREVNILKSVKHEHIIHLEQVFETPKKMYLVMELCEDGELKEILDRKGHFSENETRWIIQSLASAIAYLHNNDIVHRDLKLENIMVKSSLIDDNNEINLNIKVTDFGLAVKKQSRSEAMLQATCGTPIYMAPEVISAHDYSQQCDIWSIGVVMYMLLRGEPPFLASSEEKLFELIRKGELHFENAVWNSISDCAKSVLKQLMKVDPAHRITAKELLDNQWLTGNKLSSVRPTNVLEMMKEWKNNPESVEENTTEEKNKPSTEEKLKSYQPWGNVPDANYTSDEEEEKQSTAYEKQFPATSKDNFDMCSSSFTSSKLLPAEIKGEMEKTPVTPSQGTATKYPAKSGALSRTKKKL
# GSK3B inh: human GSK3beta kinase inhibition; P49841; GST-GSK3beta kinase, ADP-Glo luminescence, 60 min; stronger effect = lower value; activity score (negative = inhibition), % at 10 µM; 300,000 tested, 0.038% active;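 active = more than half of replicate wells score below -50%, meaning over 50% inhibition versus plate controls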;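 also: 0% = median DMSO wells and -100% = median GW8510 positive control wells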
#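 Assay system: GST-tagged human GSK3beta kinase, cell-free; Input: 1.6 ng GSK3beta; Medium: Tris/MgCl2 kinase buffer; Timing: 60 min enzyme reaction, room temperature; Signal: ADP-Glo luminescence quantifying ADP generated by kinase; Evaluation: score relative to plate controls; Benchmarks: DMSO neutral wells and GW8510 at 20 µM as positive.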
# MEKK2wt PB1 HTS: raises or lowers MEK5 binding to wildtype human MEKK2 PB1 domain. Q9Y2U5. bead flow cytometry, Alexa488-MEK5 binding to MEKK2 WT; actives lie on both sides. binding response (% of control), % at 10 µM. 290,000 tested, 1.1% active. AID 1531; in the data active = binding response below about 67% or above about 130%
# The depositor's hits bear a star; nt = no result shown.
SMILES,MEKK2 mut-MEK5,MEKK3 PB1 HTS,GSK3 alpha inh,STK33 kinase inh,GSK3B inh,MEKK2wt PB1 HTS
O=C1CN=C(c2cccs2)c2c(sc3c2CCCC3)N1,8,102,82*,-2,-59*,106
COc1ccc2nc(NC(=O)CCc3nc(C4=CCN(C)CC4)no3)sc2c1,1,98,53*,3,-1,103
Cc1cc2c(s1)NC(=O)CN=C2c1cccs1,-2,99,54*,4,-23,95
COC1=CC2C3Cc4ccc(OC)c(O)c4C2(CCN3C)CC1=O (stereo not given),nt,nt,5,-1,nt,nt
c1ccc(C(OCCN2CCNCC2)c2ccccc2)cc1,2,98,-1,-2,-3,104
C[C@H]1CCCC(=O)CCC/C=C/c2cc(O)cc(O)c2C(=O)O1,-24,97,52*,28*,-44,79
CC(=O)N1CC(=O)Nc2ccc(C)cc2C1c1ccccc1 (stereo not given),9,109,0,0,-2,107
O=C1CN=C(c2ccccc2)c2c(sc3c2CCCC3)N1,3,100,56*,-1,-27,105
CC1=C2[C@H]3OC(=O)[C@@H](C)[C@@H]3CC[C@@]2(C)C=CC1=O,nt,nt,1,0,nt,nt
O=C1NC(=O)N(Cc2ccc(F)cc2)C(=O)/C1=C\c1ccc(N2CCCC2)cc1,10,93,-2,-1,-1,18*
CN(C)c1ccc(/C=C/C=C/c2sc3ccccc3[n+]2C)cc1,8,98,-2,2,-1,4.0*
O=c1cccc2n1CC1CC2CN(Cc2cccc(Cl)c2Cl)C1 (stereo not given),4,108,0,0,-2,102
Cc1ccc2c(c1)C(c1ccccc1)=NCC(=O)N2,0,102,27,0,-2,99
NC(N)=N/N=C/c1cn(-c2ccccc2)nc1-c1cccs1,27,103,11,4,1,184*
NC(=S)c1cn(C2OC(CO)C(O)C2O)c2ncnc(N)c12 (stereo not given),4,106,64*,67*,-52*,94
CCOc1ccc(C(C)=O)cc1Cn1ccsc1=N,23,104,1,1,-3,145*
CC[n+]1c(/C=C/C=C/c2ccc(N(C)C)cc2)sc2ccccc21,12,95,10,7,-7,-5.0*
CC(C)(C)C(=O)NC1CCSC1=O (stereo not given),-2,99,3,1,-1,99
CCc1nnc(NC(=O)CCc2nc(C3=CCN(C)CC3)no2)s1,1,99,1,2,0,101
Cc1nn(Cc2c(Cl)cccc2Cl)c(Cl)c1C(=O)O,4,102,-3,0,2,-4.0*
Cc1ccc(/C=C2/Sc3ccc(C(=O)N4CCC5(CC4)OCCO5)cc3NC2=O)cc1,1,97,-4,-2,2,92
O=C1C2CCN(CC2)C1Cc1ccc(OCc2ccccc2)cc1 (stereo not given),1,101,0,0,1,100
CCOc1ccc(-n2c(O)c(C=NCCN3CCNCC3)c(=O)[nH]c2=O)cc1,-1,93,10,-1,-3,93
CCN1C(=O)C(=C2C=C(C)N(Cc3ccco3)C(C)=C2)C(=O)N(CC)C1=S,-3,90,55*,4,-2,89
O=C1NS(=O)c2cc([N+](=O)[O-])cc([N+](=O)[O-])c21 (stereo not given),-2,85,-1,2,1,89
Oc1cc2c(cc1O)[C@H]1c3ccccc3CN[C@@H]1CC2,5,104,8,28*,-2,106
Cc1nc2ccc(Cl)cc2c(=O)n1-c1cccc(Cl)c1,9,109,-2,-2,1,113
CCOc1ccc(-c2cc(C)[n+](CCO)c(-c3ccc(OCC)cc3)c2)cc1,9,101,1,0,-6,113
COc1ccc(-n2c(O)c(C(C)=NCCCn3ccnc3)c(=O)[nH]c2=O)cc1,-1,100,54*,0,1,101
C[n+]1c(-c2ccccc2)sc2ccccc21,2,104,-2,1,3,106
